# Source: PubChem
# In the library only some 2.8% were active in any assay of this set; here they are far more common.
# RORa activator – activators of human nuclear receptor RORA. P35398. CHO-K1 Gal4-RORA LBD luciferase reporter, luminescence; percent increase over mock-subtracted basal signal. activation, % at 10 µM. hit rate 1.5% among 65,000. AID 560;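 active = activation above the mean of all tested compounds plus 3 SD, cut at about 49% in these data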;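 also: 0% = DMSO-treated RORA cells and 100% = added signal equal to DMSO minus mock-transfected cells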
# Target sequence (P35398 whole entry, looked up, the tested form may be a part): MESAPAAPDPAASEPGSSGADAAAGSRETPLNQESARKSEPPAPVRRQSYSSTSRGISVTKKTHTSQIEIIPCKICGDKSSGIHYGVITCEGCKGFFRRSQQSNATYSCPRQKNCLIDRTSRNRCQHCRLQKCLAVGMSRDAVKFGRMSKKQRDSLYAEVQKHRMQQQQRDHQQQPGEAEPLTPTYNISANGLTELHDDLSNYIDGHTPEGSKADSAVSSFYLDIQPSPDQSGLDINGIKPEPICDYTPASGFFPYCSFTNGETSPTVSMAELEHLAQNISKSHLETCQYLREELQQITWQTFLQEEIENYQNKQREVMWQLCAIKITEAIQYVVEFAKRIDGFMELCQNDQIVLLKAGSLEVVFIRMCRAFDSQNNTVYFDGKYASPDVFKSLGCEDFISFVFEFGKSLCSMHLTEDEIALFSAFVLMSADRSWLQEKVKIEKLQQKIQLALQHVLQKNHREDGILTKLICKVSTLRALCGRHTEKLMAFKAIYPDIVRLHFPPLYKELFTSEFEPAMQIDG
# HEK293 NFkB inh – lowers PMA/ionomycin-induced NF-kB signal in HEK293 cells; HEK-293 NF-kB luciferase reporter, luminescence; inhibition, % at 3 µM; hit rate 0.21% among 62,000; AID 465;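 active = inhibition above the mean of all tested compounds plus 3 SD, cut at about 40% in these data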;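 also: 0% = stimulated DMSO wells and 100% = 10 µM reference inhibitor 5653914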
#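 Timing: 1 h pretreatment, 16 h stimulation, 37 °C; system: HEK-293 cells with stable firefly luciferase reporter driven by four HIV NF-kB elements; doses: 3 µM once, 0.30% DMSO; measured by: luciferase luminescence; control set: DMSO and 10 µM reference inhibitor; repeats: single test; reagent: PMA plus ionomycin mix as NF-kB-activating stimulus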
# SF-1 act – activators of human nuclear receptor SF-1. Q13285. AID 522. CHO-K1 Gal4-SF-1 LBD luciferase reporter; % increase over DMSO SF-1-specific signal. hit rate 1.9% among 65,000. activation, % at 10 µM;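 active = activation above the mean activation of all tested compounds plus 3 SD, cut at about 50% in these data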
#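 Assay system: CHO-K1 cells co-transfected with Gal4 DBD–human SF-1 LBD, 5xGal4 luciferase reporter / Input: 4,000 cells per well / Incubation: 20 h compound exposure at 37 °C after 1 h cell settling / Detection: SteadyLite luciferase luminescence / Control set: DMSO negative control and −SF1 background wells / Replication: one test per compound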
# MT1-MMP txn act – MT1-MMP promoter transcription activation. HT1080 MT1-MMP promoter luciferase reporter, luminescence, overnight; active compounds read high. activation factor at 10 µM. hit rate 0.16% among 86,000;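 active = activation factor of at least 2 for MT1-MMP transcription at 10 µM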
# Jurkat viability – cytotoxic compounds reducing Jurkat cell viability; inhibition, % at 4 µM; hit rate 1.2% among 56,000; Jurkat E6.1 viability, ATP luminescence, 48 h;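 active = inhibition above the mean inhibition of all tested compounds plus 3 SD, cut at about 28% in these data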
# Numbers without * were called inactive; . = no result given.
SMILES,RORa activator,HEK293 NFkB inh,SF-1 act,MT1-MMP txn act,Jurkat viability
C=CCn1c(C)cc(C(=O)CSc2nc3ccccc3o2)c1C,10.0,-22.8,40.1,1.1,14.9
COc1ccc(CC(=O)Nc2cc(C)c3c(=O)oc4ccccc4c3n2)cc1,-12.5,17.5,10.6,1,-2.2
O=C(c1csc2c1CCCCC2)N1CCN(c2ncccn2)CC1,21.7,6.5,-6.8,1.2,-0.1
CCOC(=O)c1oc2cc(O)c(CC)cc2c(=O)c1-c1ccc2c(c1)OCCO2,11.3,5.7,-8.8,1,2.4
O=C(Nc1ccncc1)C1CCCN(S(=O)(=O)c2cccc3cccnc23)C1 (centres undefined),56.6*,27.1,36.3,.,88.6*
CCOc1ccc(N(CC(=O)Nc2ccc(OC)cc2)S(C)(=O)=O)cc1,60.6*,-2.8,36.0,1.7,9.6
CCc1ccc(C2CC(c3ccc(F)cc3)Nc3nc(N)nn32)cc1 (centres undefined),-1.9,2.6,24.4,1.1,7.6
Cc1oc2cc(O)cc(O)c2c(=O)c1-c1ccc2c(c1)OCCCO2,58.5*,7.9,50.3*,1.4,-0.9
O=C1OC(N2CCN(Cc3ccccc3)CC2)c2ccccc21 (centres undefined),69.1*,-0.3,-16.3,1.2,-5.9
CC(C)(C)n1ncc2c(=O)n(CC(=O)c3ccc(Cl)cc3)cnc21,59.1*,-50.6,87.4*,1.6,3.8
CCN(CC)C(=O)C1CCCc2c1[nH]c1ccc(Cl)cc21 (centres undefined),-2.4,23.5,-5.3,1.3,39.9*
O=C(NCC1CCCO1)c1ccc(/C=N/O)nc1 (centres undefined),13.9,3.1,-4.2,1.1,6.5
Cc1ccc(C(=O)Oc2oc(-c3ccco3)nc2C=Nc2ccc(Cl)cc2)cc1,.,.,.,1.4,.
CCOC(=O)Cn1nc(-c2ccc(C)cc2)ccc1=O,-9.7,14.1,-1.5,1.6,.
Cc1ccccc1-c1noc(-c2ccc(O)cc2)n1,100.7*,16.1,33.4,1.1,7.5
O=C(c1ccc(-c2ccccc2)cc1)N1CCC(C(=O)N2CCCC2)CC1,-6.6,17.4,-2.6,1.2,5.2
COc1ccc(NC(=O)CN(C)S(=O)(=O)c2cccs2)cc1,51.0*,8.1,21.7,1.4,7.6
COc1ccc2c(=O)c(-c3nc(C)cs3)coc2c1,-33.2,.,-19.8,0.4,.
CC(NC(=O)CN(C)Cc1nc2ccccc2c(=O)[nH]1)c1ccccc1 (centres undefined),.,.,.,1,.
CCOC(=O)c1c(C)[nH]c(C(=O)COC(=O)C2CC2C)c1C (centres undefined),38.2,-25.6,53.5*,1.1,-5.7
O=S(=O)(c1ccc(S(=O)(=O)N2CCN3CCCC3C2)cc1)N1CCCC1 (centres undefined),8.2,7.4,1.6,1.1,3.4
O=C(Nc1nnc(C2CCCCC2)s1)c1ccco1,6.4,-14.3,70.3*,1.3,-5.2
CCCSc1nnc(-c2c[nH]c3ccccc23)n1CC,2.4,5.3,6.3,1.2,3.1
O=C(c1ccc(F)cc1)C(CN1CCOCC1)c1ccccc1 (centres undefined),-35.5,28.9,-27.3,0.2,80.5*
Cc1cc(NC(=O)CCC(=O)N(CCc2ccccc2)C(C(=O)NC2CCCC2)c2ccco2)no1 (centres undefined),-13.2,14.5,-6.5,1.1,10.9
SMILES,RORa activator,HEK293 NFkB inh,SF-1 act,MT1-MMP txn act,Jurkat viability
O=C(CCn1c(=O)oc2ccccc21)N1CCN(c2ccccc2Cl)CC1,3.8,21.4,14.2,0.9,69.1*
Cc1cc(C)c(C)c(S(=O)(=O)N2CCN(C(=O)c3cc(=O)[nH]c4ccccc34)CC2)c1C,.,.,.,0.9,.
COc1cc(OC)cc(-c2cc3nc(C)c(CCC(=O)O)c(C)n3n2)c1,-76.7,63.3*,-79.4,.,2.4
CCOC(=O)CSc1nc2c(c(=O)[nH]c(=O)n2C)n1CCCc1ccccc1,9.5,13.4,-16.8,1.3,-3.7
COc1ccc(Nc2nc(N3CCCC3)nc3ccccc23)c(OC)c1,-15.2,16.0,-28.9,1.1,27.9*
Cc1cc(N2CCCCC2)n2ncc(-c3ccccc3)c2n1,28.9,-36.8,1.0,0.8,0.8
COc1ccccc1C(=O)Nc1ccc(S(=O)(=O)N2CCCC2)cc1,-6.8,12.8,-1.1,1.1,2.9
CC(=O)c1cnc2cc(-c3ccccc3)nn2c1C,27.9,-27.7,49.8*,1.1,0.5
c1cnc2ccc(C(c3nnnn3C3CCCC3)N3CCN(c4nc5ccccc5s4)CC3)cc2c1 (centres undefined),-3.5,17.5,24.9,1,-1.3
COc1ccc(C(=O)c2oc3ccccc3c2N)cc1,35.7,-30.0,42.1,2.3*,3.4
O=C(CSc1nc2ccccc2[nH]1)N1CCCCC1,52.1*,-11.2,47.6,1.6,-5.7
O=C(NCCc1c[nH]c2ccccc12)c1cnc2n(c1=O)CCS2,59.9*,-17.8,48.4,1.5,11.1
CCC(CO)Nc1ncnc2c1cnn2-c1ccc(Cl)cc1 (centres undefined),28.2,-53.5,35.1,0.6,-0.7
CCOc1ccccc1C(=O)N(CCC(=O)OC)c1ccccn1,13.9,4.1,13.1,1,-6.1
COC(=O)c1ccc(NC(=O)c2ccc(N(C)S(C)(=O)=O)cc2)cc1,-0.3,26.5,-6.7,1.1,30.9*
CC1CCc2cc(F)cc3c(O)c(C(=O)Nc4cnccn4)c(=O)n1c23 (centres undefined),-19.6,.,4.1,1.1,.
O=C1N(CCCCN2C(=O)C3(OCCO3)c3ccccc32)c2ccccc2C12OCCO2,3.3,10.8,3.7,1.3,-1.3
c1ccc(CCn2nnnc2CN2CCCc3ccccc32)cc1,50.6*,8.9,21.0,1.2,1.9
CC(=O)Oc1ccc(-c2nc(-c3cccnc3)no2)cc1,53.1*,6.1,28.0,0.5,-3.0
Cc1cc(N)n(-c2ncnc3scc(-c4ccc(Cl)cc4)c23)n1,.,.,.,1,.
O=C(CSc1nnc(CNC(=O)c2ccco2)o1)NC1CCCC1,-2.4,-3.0,0.6,.,.
CCN(CC)CCNC(=O)C(C(=O)c1ccccc1)n1ccccc1=O (centres undefined),0.8,15.6,-11.0,1.1,-1.0
COc1cc(C(=O)Nc2ccc(N(C)C)cc2)cc(OC)c1OC,84.5*,6.1,62.3*,1.6,7.2
COC(=O)CSc1nnc(-c2ccc(OC)cc2OC)o1,-10.1,-5.9,4.0,0.9,-12.7
O=C(Nc1ccc2c(c1)OCCO2)c1ccccc1F,-29.8,-19.8,1.6,0.6,3.1
SMILES,RORa activator,HEK293 NFkB inh,SF-1 act,MT1-MMP txn act,Jurkat viability
CN(C)CCNc1ncnc2c1cnn2-c1ccc(Cl)cc1,43.3,-19.3,73.3*,1.2,-1.6
COc1ccccc1-c1ccc(NC2CCCCC2)nn1,27.2,-6.6,80.5*,1.7,-6.9
CCCOc1ccccc1C1CC(=O)NC2=C1C(=O)CCC2 (centres undefined),22.2,7.3,5.2,0.8,95.2*
O=C(NCCCn1ccnc1)Nc1cccc2ccccc12,.,.,.,2.1*,.
COc1cccc(-c2nnc3n2N=C(C(C)(C)C)CS3)c1,-62.3,50.3*,-38.9,1.4,.
O=C(Cc1n[nH]c(=O)c2ccccc12)OCC(=O)c1ccc2c(c1)OCCO2,18.6,15.7,-5.4,0.4,91.4*
CCCCN(CCCC)S(=O)(=O)c1ccc(C(=O)Nc2nnc(CSC)o2)cc1,-61.3,14.1,-55.1,0.9,3.3
